Laboratory results: ChEMBL document CHEMBL1122325, “2-[(Phenylthio)methyl]pyridine derivatives: new antiinflammatory agents” (1983)
Active and inactive are the calls of the source. No cut-off for these calls is given here.

Experiments:
Rattus norvegicus [1] = experiment: Inhibition of dermal RPAR in rats following p.o. administration.; assay type: functional
Summary of the method: (§1)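 Male Sprague-Dawley rats (140-160 g, n=6/group), fasted 18 h, given iv BSA 0.15% w/v with 0.4% Evans Blue in saline, then test agent orally in 0.2% methylcellulose about 1 h later (three dose levels, vehicle controls). Anti-BSA rabbit γ-globulin injected intradermally 30 min post-dose; lesions excised at 4 h, dye-outlined diameters measured, percent inhibition of lesion area versus control; 40% inhibition dose by least-squares regression.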

Rattus norvegicus [2] = organism: Rattus norvegicus; experiment: animal or person; assay type: functional; conditions: po
Rattus norvegicus [3] = organism: Rattus norvegicus; experiment: Reduction in leukocyte numbers in rat pleural carrageenan test.; assay type: functional
Summary of the method: (§2)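 Fasted male Sprague-Dawley rats (160-200 g, 8-10/group) dosed orally at four levels in 0.2% methylcellulose, or vehicle, 30 min before intrapleural carrageenin (125 μg in 0.2 mL saline); no iv BSA. Killed 4 h later; pleural exudate volume and white cells measured by phenol red dye dilution, inhibition calculated against vehicle controls.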

Rattus norvegicus [4] = organism: Rattus norvegicus; experiment: Reduction in leukocyte numbers in rat pleural RPAR exudate.; assay type: functional
Summary of the method: (§3)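 Fasted male Sprague-Dawley rats (160-200 g, 8-10/group) received BSA 3 mg/kg iv, then 1 h later intrapleural rabbit anti-BSA γ-globulin (0.2 mL); oral compound (four doses, 0.2% methylcellulose) or vehicle 30 min before. At 4 h, exudate volume and white cell count by phenol red dye dilution; percent inhibition versus control mean; ED50 by least-squares regression.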

Rattus norvegicus [5] = organism: Rattus norvegicus; experiment: Reduction in exudate volume in rat pleural RPAR test.; assay type: functional; summary of the method: as §3
Rattus norvegicus [6] = organism: Rattus norvegicus; experiment: Reduction in exudate volume in rat pleural carrageenan test.; assay type: functional; summary of the method: as §2
Rattus norvegicus [7] = experiment: Inhibition of dermal RPAR in rats following p.o. administration; Not significant.; assay type: functional; summary of the method: as §1
Rattus norvegicus [8] = organism: Rattus norvegicus; experiment: (§4) Reduction in leukocyte numbers in rat pleural RPAR exudate; Nonactive.; assay type: functional, organism-based; summary of the method: as §3
Rattus norvegicus [9] = organism: Rattus norvegicus; experiment: as §4; assay type: functional, organism-based; summary of the method: as §3; remark: listed apart in the source
Rattus norvegicus [10] = organism: Rattus norvegicus; experiment: Reduction in exudate volume in rat pleural RPAR test; Nonactive.; assay type: functional, organism-based; summary of the method: as §3
Rattus norvegicus [11] = experiment: Percent inhibition of rat dermal RPAR following 350 umol/kg p.o. administration.; assay type: functional; conditions: po; summary of the method: as §1

Question: Which ED40 (Rattus norvegicus [1]) does the source give for `CN1CCCCC1CSc1ccc(Br)cc1.Cl` (stereo unspecified) here?
Answer: Its ED40 is 159 µM/kg.

Question: `Brc1ccc(CSCc2ccccn2)cc1` was tested. Which inhibition in vivo at 350 µmol/kg (Rattus norvegicus [2]) did it give?
Answer: The inhibition in vivo at 350 µmol/kg was 31%.

Question: Which inhibition in vivo at 350 µmol/kg (Rattus norvegicus [2]) does the source give for `Clc1ccc(Cc2ccccn2)cc1` here?
Answer: Its inhibition in vivo at 350 µmol/kg is 35%.

Question: What does the source list for `C[C@]12CCC(=O)C=C1CC[C@@H]1[C@@H]2[C@@H](O)C[C@@]2(C)[C@H]1CC[C@]2(O)C(=O)CO` [HYDROCORTISONE]?
Answer: ED50 (Rattus norvegicus [3]): 25 µmol/kg; ED50 (Rattus norvegicus [4]): 50 µmol/kg; ED40 (Rattus norvegicus [1]): 33 µM/kg; ED50 (Rattus norvegicus [5]): 38 µmol/kg; ED50 (Rattus norvegicus [6]): 33 µmol/kg

Question: `COc1cccc(SCc2ccccn2)c1.Cl` was tested. Which ED40 (Rattus norvegicus [1]) did it give?
Answer: Its ED40 is 273 µM/kg.

Question: With `Clc1ccnc(CSc2ccc(Br)cc2)c1` as the compound, how does the ED40 (Rattus norvegicus [7]) read?
Answer: Its ED40 is “inactive”.

Question: For `Cl.Clc1ccccc1SCc1ccccn1`, which ED40 (Rattus norvegicus [1]) is on record?
Answer: The ED40 was 300 µM/kg.

Question: `Cl.FC(F)(F)c1cccc(SCc2ccccn2)c1` was tested. Which ED40 (Rattus norvegicus [1]) did it give?
Answer: Its ED40 is 307 µM/kg.

Question: How did the ED40 (Rattus norvegicus [1]) turn out when `Cl.O=[N+]([O-])c1ccc(SCc2ccccn2)cc1` was run?
Answer: The ED40 was 233 µM/kg.

Question: `Oc1cccnc1CSc1ccc(Br)cc1` was tested. Which ED40 (Rattus norvegicus [7]) did it give?
Answer: The ED40 was “inactive”.

Question: With `Cc1cc(C(C)(C)C)ccc1SCc1ccccn1` as the compound, how does the inhibition in vivo at 350 µmol/kg (Rattus norvegicus [2]) read?
Answer: The inhibition in vivo at 350 µmol/kg was 30%.

Question: How did the ED40 (Rattus norvegicus [7]) turn out when `Cc1ccc(SCc2ccccn2)cc1` was run?
Answer: The ED40 was “inactive”.

Question: `CC(=O)Nc1ccc(SCc2ccccn2)cc1` was tested. Which inhibition in vivo at 350 µmol/kg (Rattus norvegicus [2]) did it give?
Answer: Its inhibition in vivo at 350 µmol/kg is 30%.

Question: How did the ED40 (Rattus norvegicus [7]) turn out when `Brc1ccc(SCCc2ccccn2)cc1` was run?
Answer: The ED40 was “inactive”.

Question: How did the inhibition in vivo at 350 µmol/kg (Rattus norvegicus [2]) turn out when `C[n+]1ccccc1CSc1ccc(Br)cc1` was run?
Answer: The inhibition in vivo at 350 µmol/kg was 22%.

Question: How did the ED40 (Rattus norvegicus [1]) turn out when `CC(Sc1ccc(Br)cc1)c1ccccn1.Cl` (stereo unspecified) was run?
Answer: Its ED40 is 212 µM/kg.

Question: With `c1ccc(CCc2ccccn2)cc1` as the compound, how does the inhibition in vivo at 350 µmol/kg (Rattus norvegicus [2]) read?
Answer: The inhibition in vivo at 350 µmol/kg was 36%.

Question: With `Brc1ccc(Sc2ccccn2)cc1.Cl` as the compound, how does the ED40 (Rattus norvegicus [1]) read?
Answer: The ED40 was 369 µM/kg.

Question: How did the ED50 (Rattus norvegicus [4]) turn out when `Cl.c1ccc(SCc2ccccn2)cc1` was run?
Answer: Its ED50 is 252 µmol/kg.

Question: What about the ED40 (Rattus norvegicus [1]) of the same compound?
Answer: Its ED40 is 101 µM/kg.

Question: What about the ED50 (Rattus norvegicus [5]) of the same compound?
Answer: The ED50 was 172 µmol/kg.

Question: For `Cl.[O-][n+]1ccccc1CSc1ccc(Br)cc1`, which ED40 (Rattus norvegicus [1]) is on record?
Answer: The ED40 was 148 µM/kg.

Question: Which results are given for `Cl.Clc1ccc(SCc2ccccn2)cc1`?
Answer: ED50 (Rattus norvegicus [4]): 162 µmol/kg; ED40 (Rattus norvegicus [1]): 186 µM/kg; ED50 (Rattus norvegicus [5]): 154 µmol/kg

Question: How did the inhibition in vivo at 350 µmol/kg (Rattus norvegicus [2]) turn out when `Brc1ccc(CSc2ccccn2)cc1` was run?
Answer: Its inhibition in vivo at 350 µmol/kg is 36%.

Question: Which results are given for `COc1ccc2c(c1)c(CC(=O)O)c(C)n2C(=O)c1ccc(Cl)cc1` [INDOMETHACIN]?
Answer: ED40 (Rattus norvegicus [7]): inactive; ED50 (Rattus norvegicus [8]): inactive; ED50 (Rattus norvegicus [9]): inactive; ED50 (Rattus norvegicus [10]): inactive; ED50 (Rattus norvegicus [6]): 3 µmol/kg

Question: How did the inhibition in vivo at 350 µmol/kg (Rattus norvegicus [2]) turn out when `Brc1ccc(SCc2ccncc2)cc1` was run?
Answer: The inhibition in vivo at 350 µmol/kg was 26%.

Question: With `Cc1ccc(O)c(CSc2ccc(Br)cc2)n1` as the compound, how does the ED40 (Rattus norvegicus [7]) read?
Answer: The ED40 was “inactive”.

Question: With `Brc1ccc(SCc2cccnc2)cc1` as the compound, how does the inhibition in vivo at 350 µmol/kg (Rattus norvegicus [2]) read?
Answer: Its inhibition in vivo at 350 µmol/kg is 23%.

Question: How did the ED40 (Rattus norvegicus [1]) turn out when `Cl.Clc1ccc(SCc2ccccn2)cc1Cl` was run?
Answer: Its ED40 is 402 µM/kg.

Question: With `c1ccc(CSC2CCCCC2)nc1` as the compound, how does the inhibition in vivo at 350 µmol/kg (Rattus norvegicus [2]) read?
Answer: Its inhibition in vivo at 350 µmol/kg is 21%.

Question: `CC(C)(C)c1ccc(SCc2ccccn2)cc1` was tested. Which inhibition in vivo at 350 µmol/kg (Rattus norvegicus [2]) did it give?
Answer: The inhibition in vivo at 350 µmol/kg was 34%.

Question: How did the ED40 (Rattus norvegicus [7]) turn out when `Cc1ccc(CSc2ccc(Br)cc2)nc1` was run?
Answer: The ED40 was “inactive”.

Question: `Cl.Clc1cccc(SCc2ccccn2)c1` was tested. Which ED40 (Rattus norvegicus [1]) did it give?
Answer: Its ED40 is 223 µM/kg.

Question: Which ED40 (Rattus norvegicus [7]) does the source give for `Clc1cccc(CSc2ccc(Br)cc2)n1` here?
Answer: The ED40 was “inactive”.

Question: Which ED40 (Rattus norvegicus [7]) does the source give for `Brc1ccc(SCc2cccc(CSc3ccc(Br)cc3)n2)cc1` here?
Answer: Its ED40 is “inactive”.

Question: How did the ED40 (Rattus norvegicus [1]) turn out when `Brc1ccc(SCC2CCCCN2)cc1` (stereo unspecified) was run?
Answer: The ED40 was 430 µM/kg.

Question: For `Brc1ccc(NCc2ccccn2)cc1`, which ED40 (Rattus norvegicus [7]) is on record?
Answer: Its ED40 is “inactive”.

Question: `Brc1ccccc1SCc1ccccn1.Cl` was tested. Which ED40 (Rattus norvegicus [1]) did it give?
Answer: Its ED40 is 282 µM/kg.

Question: With `Cl.Oc1nc(SCc2ccccn2)nc2ccccc12` as the compound, how does the ED40 (Rattus norvegicus [1]) read?
Answer: The ED40 was 177 µM/kg.

Question: What does the source list for `Cl.Fc1ccc(SCc2ccccn2)cc1`?
Answer: ED50 (Rattus norvegicus [4]): 129 µmol/kg; ED40 (Rattus norvegicus [1]): 159 µM/kg; ED50 (Rattus norvegicus [5]): 137 µmol/kg

Question: How did the inhibition in vivo at 350 µmol/kg (Rattus norvegicus [2]) turn out when `c1ccc(CSc2nc3ccccc3o2)nc1` was run?
Answer: The inhibition in vivo at 350 µmol/kg was 26%.

Question: Which inhibition in vivo at 350 µmol/kg (Rattus norvegicus [2]) does the source give for `Cc1cccnc1CSc1ccc(Br)cc1` here?
Answer: The inhibition in vivo at 350 µmol/kg was 25%.

Question: For `Nc1ccc(SCc2ccccn2)cc1`, which inhibition in vivo at 350 µmol/kg (Rattus norvegicus [2]) is on record?
Answer: The inhibition in vivo at 350 µmol/kg was 25%.

Question: `Cl.Cl.c1ccc(CSc2ccncc2)nc1` was tested. Which ED40 (Rattus norvegicus [1]) did it give?
Answer: Its ED40 is 149 µM/kg.

Question: Which ED40 (Rattus norvegicus [1]) does the source give for `Cl.[O-][S+](Cc1ccccn1)c1ccc(Br)cc1` (stereo unspecified) here?
Answer: The ED40 was 216 µM/kg.

Question: `Cc1cccc(CSc2ccc(Br)cc2)n1` was tested. Which inhibition in vivo at 350 µmol/kg (Rattus norvegicus [2]) did it give?
Answer: Its inhibition in vivo at 350 µmol/kg is 28%.

Question: `Clc1ccc(OCc2ccccn2)cc1` was tested. Which inhibition in vivo at 350 µmol/kg (Rattus norvegicus [2]) did it give?
Answer: Its inhibition in vivo at 350 µmol/kg is 39%.

Question: Which ED40 (Rattus norvegicus [7]) does the source give for `c1ccc(CSc2nc3ccccc3s2)nc1` here?
Answer: The ED40 was “inactive”.

Question: With `COc1ccc(SCc2ccccn2)cc1.Cl` as the compound, how does the Inhibition (Rattus norvegicus [7]) read?
Answer: Its Inhibition is 23%.

Question: Which ED40 (Rattus norvegicus [1]) does the source give for `Cl.O=S(=O)(Cc1ccccn1)c1ccc(Br)cc1` here?
Answer: Its ED40 is 192 µM/kg.

Question: For `Brc1ccc(SCc2ccccn2)cc1.Cl`, which ED50 (Rattus norvegicus [3]) is on record?
Answer: Its ED50 is 215 µmol/kg.

Question: What about the ED50 (Rattus norvegicus [4]) of the same compound?
Answer: The ED50 was 73 µmol/kg.

Question: And the ED40 (Rattus norvegicus [1])?
Answer: The ED40 was 151 µM/kg.

Question: What about the ED50 (Rattus norvegicus [5]) of the same compound?
Answer: Its ED50 is 82 µmol/kg.

Question: And the ED50 (Rattus norvegicus [6])?
Answer: The ED50 was 142 µmol/kg.

Question: With `Oc1ccc(SCc2ccccn2)cc1` as the compound, how does the ED40 (Rattus norvegicus [7]) read?
Answer: The ED40 was “inactive”.

Question: For `Brc1ccc(SCc2cc(-c3ccccc3)ccn2)cc1`, which ED40 (Rattus norvegicus [7]) is on record?
Answer: The ED40 was “inactive”.

Question: For `Cl.c1ccc(CSc2ncccn2)nc1`, which ED40 (Rattus norvegicus [1]) is on record?
Answer: Its ED40 is 283 µM/kg.

Question: Which inhibition in vivo at 350 µmol/kg (Rattus norvegicus [11]) does the source give for `COc1cccnc1CSc1ccc(Br)cc1` here?
Answer: The inhibition in vivo at 350 µmol/kg was 26%.
